Assay results reported in ChEMBL document CHEMBL1909554, “Total synthesis and bioactivity of the marine alkaloid pityriacitrin and some of its derivatives” (Eur J Med Chem, 2011).
Active and inactive are the calls of the source. No cut-off for these calls is given here.

Tests used:
PC-3 = assay: Cytotoxicity against human PC3 cells after 18 hrs by MTT assay; assay type: functional, cell-based; settings: PC-3, 96 h, in the assay text read “after 96 hrs” for “after 18 hrs”
Procedure, shortened: (§1)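 MTT metabolic assay. Cells were exposed to compound continuously starting 18 h after setup, and survival was read at 96 h. IC50 is the concentration giving 50% growth inhibition relative to untreated cells. Values are means of three independent determinations.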

MCF7 = assay: Cytotoxicity against human MCF7 cells […] by MTT assay; assay type: functional, cell-based; procedure, shortened: as §1
[1] = Cytotoxicity against human MDA231 cells […] by MTT assay; assay type: functional, cell-based; settings: MDA-MB-231; procedure, shortened: as §1
MDA-MB-231 [2] = assay: Induction of apoptosis in human MDA231 cells at 20 uM by annexin-V/7-AAD staining-based fluorescence assay; assay type: functional
Procedure, shortened: (§2)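 MDA-231 breast carcinoma cells were exposed to test compounds at 10, 20 or 50 µM, or to paclitaxel as reference at 10 or 50 nM. Results are expressed as percent apoptotic cells.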

[3] = biological target: Aurora kinase B (Homo sapiens) (UniProt Q96GD4); assay: Inhibition of human recombinant Aurora B at 10 uM after 4 hrs by Kinase-Glo luminescent assay
Sequence of Aurora kinase B (Homo sapiens) (Q96GD4 whole entry): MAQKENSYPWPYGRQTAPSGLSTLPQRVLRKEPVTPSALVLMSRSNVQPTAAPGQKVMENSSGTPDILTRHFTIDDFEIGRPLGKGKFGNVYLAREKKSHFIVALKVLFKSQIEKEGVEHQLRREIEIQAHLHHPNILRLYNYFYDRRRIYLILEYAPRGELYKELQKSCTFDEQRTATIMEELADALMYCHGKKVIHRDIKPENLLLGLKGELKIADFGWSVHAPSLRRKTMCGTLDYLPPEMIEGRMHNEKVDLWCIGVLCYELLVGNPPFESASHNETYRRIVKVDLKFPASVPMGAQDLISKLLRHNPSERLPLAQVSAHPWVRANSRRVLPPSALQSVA
Procedure, shortened: (§3)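 Full-length human recombinant kinases were incubated in kinase buffer containing ATP and poly(Glu:Tyr) substrate, with or without compound at 10 µM final, for 4 h at room temperature. Remaining ATP was quantified by Kinase-Glo luminescence.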

MDA-MB-231 [4] = assay: Induction of necrosis in human MDA231 cells at 50 uM by annexin-V/7-AAD staining-based fluorescence assay; assay type: functional, cell-based
[5] = biological target: Dual specificity mitogen-activated protein kinase kinase 1 (Homo sapiens) (UniProt Q02750); assay: Inhibition of human recombinant MEK1 at 10 uM after 4 hrs by Kinase-Glo luminescent assay; procedure, shortened: as §3
Sequence of Dual specificity mitogen-activated protein kinase kinase 1 (Homo sapiens) (Q02750 whole entry): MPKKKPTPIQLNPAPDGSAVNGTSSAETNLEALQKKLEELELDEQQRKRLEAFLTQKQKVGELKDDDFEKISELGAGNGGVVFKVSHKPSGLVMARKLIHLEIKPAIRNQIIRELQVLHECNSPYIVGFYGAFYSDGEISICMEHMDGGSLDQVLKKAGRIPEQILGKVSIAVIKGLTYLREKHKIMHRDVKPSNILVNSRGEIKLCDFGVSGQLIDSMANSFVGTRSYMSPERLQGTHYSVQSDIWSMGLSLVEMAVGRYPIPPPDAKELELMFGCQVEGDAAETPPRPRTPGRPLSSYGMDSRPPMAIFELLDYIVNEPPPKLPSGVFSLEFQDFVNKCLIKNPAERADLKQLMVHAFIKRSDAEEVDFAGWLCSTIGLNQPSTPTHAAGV

MDA-MB-231 [6] = assay: Induction of apoptosis in human MDA231 cells at 50 uM by annexin-V/7-AAD staining-based fluorescence assay; assay type: functional; procedure, shortened: as §2
[7] = biological target: Focal adhesion kinase 1 (Homo sapiens) (UniProt Q05397); assay: Inhibition of human recombinant FAK at 10 uM after 4 hrs by Kinase-Glo luminescent assay; procedure, shortened: as §3
Sequence of Focal adhesion kinase 1 (Homo sapiens) (Q05397 2-1052 limits assumed): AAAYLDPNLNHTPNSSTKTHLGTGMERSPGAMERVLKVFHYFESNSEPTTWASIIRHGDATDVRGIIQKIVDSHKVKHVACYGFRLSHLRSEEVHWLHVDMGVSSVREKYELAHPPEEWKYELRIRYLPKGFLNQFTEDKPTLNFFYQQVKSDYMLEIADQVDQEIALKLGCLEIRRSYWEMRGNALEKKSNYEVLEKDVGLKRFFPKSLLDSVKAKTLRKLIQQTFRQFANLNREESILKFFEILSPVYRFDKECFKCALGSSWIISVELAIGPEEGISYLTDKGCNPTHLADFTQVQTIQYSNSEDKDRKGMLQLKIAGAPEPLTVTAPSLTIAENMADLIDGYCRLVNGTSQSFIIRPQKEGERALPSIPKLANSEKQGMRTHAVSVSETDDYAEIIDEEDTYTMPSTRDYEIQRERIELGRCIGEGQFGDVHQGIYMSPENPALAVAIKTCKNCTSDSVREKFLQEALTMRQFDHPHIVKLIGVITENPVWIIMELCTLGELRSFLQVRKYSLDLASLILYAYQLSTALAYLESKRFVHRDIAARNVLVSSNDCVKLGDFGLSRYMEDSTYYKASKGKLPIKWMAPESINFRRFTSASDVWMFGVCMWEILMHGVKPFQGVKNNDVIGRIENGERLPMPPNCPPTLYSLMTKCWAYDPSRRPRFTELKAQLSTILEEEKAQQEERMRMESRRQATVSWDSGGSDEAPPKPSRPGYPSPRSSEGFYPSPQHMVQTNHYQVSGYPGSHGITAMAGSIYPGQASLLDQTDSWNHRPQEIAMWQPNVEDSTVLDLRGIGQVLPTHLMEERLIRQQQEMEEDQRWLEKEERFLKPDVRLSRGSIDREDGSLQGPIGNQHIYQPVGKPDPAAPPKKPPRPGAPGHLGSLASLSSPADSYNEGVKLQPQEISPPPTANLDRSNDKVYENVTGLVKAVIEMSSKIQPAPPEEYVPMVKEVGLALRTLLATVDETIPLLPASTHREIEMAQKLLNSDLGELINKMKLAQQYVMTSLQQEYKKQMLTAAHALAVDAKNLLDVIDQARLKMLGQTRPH

[8] = biological target: Proto-oncogene tyrosine-protein kinase Src (Homo sapiens) (UniProt P12931); assay: Inhibition of human recombinant Src at 10 uM after 4 hrs by Kinase-Glo luminescent assay; procedure, shortened: as §3
Sequence of Proto-oncogene tyrosine-protein kinase Src (Homo sapiens) (P12931 2-536 limits assumed): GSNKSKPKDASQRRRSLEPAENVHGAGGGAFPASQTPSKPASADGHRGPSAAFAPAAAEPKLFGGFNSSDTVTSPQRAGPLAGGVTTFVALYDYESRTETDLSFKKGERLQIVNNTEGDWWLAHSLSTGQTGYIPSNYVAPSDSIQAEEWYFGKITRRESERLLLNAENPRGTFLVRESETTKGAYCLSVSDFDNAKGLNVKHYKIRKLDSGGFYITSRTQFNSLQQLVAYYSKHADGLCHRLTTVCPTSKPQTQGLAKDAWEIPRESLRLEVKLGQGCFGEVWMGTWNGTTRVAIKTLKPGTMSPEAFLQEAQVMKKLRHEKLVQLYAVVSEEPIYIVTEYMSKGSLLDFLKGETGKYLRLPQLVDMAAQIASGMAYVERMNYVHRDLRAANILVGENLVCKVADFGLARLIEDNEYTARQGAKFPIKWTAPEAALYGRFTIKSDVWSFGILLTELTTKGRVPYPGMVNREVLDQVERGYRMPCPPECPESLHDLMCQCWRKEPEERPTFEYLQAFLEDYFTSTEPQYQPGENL

MDA-MB-231 [9] = assay: Induction of apoptosis in human MDA231 cells by annexin-V/7-AAD staining-based fluorescence assay; assay type: functional, cell-based
[10] = biological target: Epidermal growth factor receptor (Homo sapiens) (UniProt P00533); assay: Inhibition of human recombinant EGFR at 10 uM after 4 hrs by Kinase-Glo luminescent assay; procedure, shortened: as §3
Sequence of Epidermal growth factor receptor (Homo sapiens) (P00533 whole entry): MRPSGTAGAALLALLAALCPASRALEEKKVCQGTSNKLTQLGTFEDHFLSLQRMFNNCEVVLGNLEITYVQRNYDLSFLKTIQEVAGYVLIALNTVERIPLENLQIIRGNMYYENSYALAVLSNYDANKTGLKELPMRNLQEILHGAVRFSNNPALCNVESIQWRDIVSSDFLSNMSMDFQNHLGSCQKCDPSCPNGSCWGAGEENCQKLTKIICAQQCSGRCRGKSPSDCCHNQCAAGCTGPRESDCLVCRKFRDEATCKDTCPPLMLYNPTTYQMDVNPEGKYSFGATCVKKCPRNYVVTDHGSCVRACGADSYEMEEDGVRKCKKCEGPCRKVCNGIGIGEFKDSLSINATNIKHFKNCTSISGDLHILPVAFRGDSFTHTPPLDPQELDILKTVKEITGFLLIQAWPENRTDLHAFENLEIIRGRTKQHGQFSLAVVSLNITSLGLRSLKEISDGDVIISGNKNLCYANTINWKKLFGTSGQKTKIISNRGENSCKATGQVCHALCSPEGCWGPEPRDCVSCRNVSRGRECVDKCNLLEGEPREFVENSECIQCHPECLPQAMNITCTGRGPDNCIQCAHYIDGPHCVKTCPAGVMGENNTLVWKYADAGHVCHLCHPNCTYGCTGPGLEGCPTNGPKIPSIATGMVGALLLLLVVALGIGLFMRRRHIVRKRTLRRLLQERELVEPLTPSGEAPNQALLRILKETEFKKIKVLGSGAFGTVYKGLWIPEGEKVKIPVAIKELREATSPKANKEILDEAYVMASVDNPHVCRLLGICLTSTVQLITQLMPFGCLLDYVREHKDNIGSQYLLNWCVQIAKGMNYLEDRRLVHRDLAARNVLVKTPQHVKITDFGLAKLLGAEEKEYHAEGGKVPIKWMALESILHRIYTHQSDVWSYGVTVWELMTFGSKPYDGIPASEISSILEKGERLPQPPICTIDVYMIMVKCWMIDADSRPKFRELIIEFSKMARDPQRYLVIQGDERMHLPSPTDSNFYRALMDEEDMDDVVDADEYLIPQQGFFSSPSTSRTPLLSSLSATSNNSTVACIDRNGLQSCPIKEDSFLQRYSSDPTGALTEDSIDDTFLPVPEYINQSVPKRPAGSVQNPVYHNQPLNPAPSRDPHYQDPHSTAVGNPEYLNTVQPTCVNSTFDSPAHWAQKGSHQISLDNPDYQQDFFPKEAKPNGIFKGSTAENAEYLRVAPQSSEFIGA

MDA-MB-231 [11] = assay: Induction of apoptosis in human MDA231 cells at 10 nM by annexin-V/7-AAD staining-based fluorescence assay; assay type: functional; procedure, shortened: as §2
MDA-MB-231 [12] = assay: Induction of apoptosis in human MDA231 cells at 50 nM by annexin-V/7-AAD staining-based fluorescence assay; assay type: functional; procedure, shortened: as §2

| SMILES | IC50 (PC-3) [µM] | IC50 (MCF7) [µM] | IC50 [1] [µM] | also measured |
| --- | --- | --- | --- | --- |
| O=C(c1c[nH]c2ccc([N+](=O)[O-])cc12)c1nccc2c1[nH]c1ccc(O)cc12 | > 100 | > 100 | > 100 | – |
| COC(=O)c1cc2c([nH]c3ccccc32)c(C(=O)c2c[nH]c3ccccc23)n1 | – | – | 12.6 | – |
| NCCCNC(=O)c1cc2c([nH]c3ccccc32)c(C(=O)c2c[nH]c3ccccc23)n1 | – | – | 2.48 | – |
| O=C(c1c[nH]c2ccccc12)c1nccc2c1[nH]c1ccc(O)cc12 | 16.4 | 12.9 | 6.35 | Activity (MDA-MB-231 [2]): 11.16%; inhibition [3]: 10%; Activity (MDA-MB-231 [4]): Active; inhibition [5]: 11%; Activity (MDA-MB-231 [6]): 41%; inhibition [7]: 11%; inhibition [8]: 8%; Activity (MDA-MB-231 [9]): Dose-dependent effect; inhibition [10]: 9% |
| O=C(c1c[nH]c2ccc([N+](=O)[O-])cc12)c1nccc2c1[nH]c1ccccc12 | 38.8 | > 100 | > 100 | – |
| O=C(c1c[nH]c2ccc(Br)cc12)c1nccc2c1[nH]c1ccc(O)cc12 | > 100 | > 100 | > 100 | – |
| CNCCNC(=O)c1cc2c([nH]c3ccccc32)c(C(=O)c2c[nH]c3ccccc23)n1 | – | – | 3.98 | – |
| CN(C)CCCNC(=O)c1cc2c([nH]c3ccccc32)c(C(=O)c2c[nH]c3ccccc23)n1 | – | – | 6.02 | – |
| O=C(c1c[nH]c2ccc(Br)cc12)c1nccc2c1[nH]c1ccccc12 | > 100 | 60.9 | > 100 | – |
| O=C(O)c1cc2c([nH]c3ccc(O)cc32)c(C(=O)c2c[nH]c3ccccc23)n1 | 57.9 | 79 | 42 | – |
| COc1ccc2[nH]cc(C(=O)c3nc(C(=O)O)cc4c3[nH]c3ccccc34)c2c1 | 32.3 | 3.4 | 12.1 | – |
| COc1ccc2[nH]cc(C(=O)c3nccc4c3[nH]c3ccc(O)cc34)c2c1 | > 100 | > 100 | 44.5 | – |
| NCCNC(=O)c1cc2c([nH]c3ccccc32)c(C(=O)c2c[nH]c3ccccc23)n1 | – | – | 12.6 | – |
| CN(C)CCCNC(=O)c1cc2c([nH]c3ccc(O)cc32)c(C(=O)c2c[nH]c3ccccc23)n1 | – | – | 2.51 | – |
| NCCNC(=O)c1cc2c([nH]c3ccc(O)cc32)c(C(=O)c2c[nH]c3ccccc23)n1 | – | – | 15.8 | – |
| COC(=O)c1cc2c([nH]c3ccc(O)cc32)c(C(=O)c2c[nH]c3ccccc23)n1 | – | – | 3.16 | – |
| CNCCNC(=O)c1cc2c([nH]c3ccc(O)cc32)c(C(=O)c2c[nH]c3ccccc23)n1 | – | – | 4.36 | – |
| CN(C)CCNC(=O)c1cc2c([nH]c3ccc(O)cc32)c(C(=O)c2c[nH]c3ccccc23)n1 | – | – | 1.33 | – |
| O=C(c1c[nH]c2ccccc12)c1nccc2c1[nH]c1ccccc12 | 55.1 | > 100 | > 100 | – |
| CC(=O)O[C@H]1C(=O)[C@@]2(C)[C@H]([C@H](OC(=O)c3ccccc3)[C@]3(O)C[C@H](OC(=O)[C@H](O)[C@@H](NC(=O)c4ccccc4)c4ccccc4)C(C)=C1C3(C)C)[C@]1(OC(C)=O)CO[C@@H]1C[C@@H]2O [PACLITAXEL] | – | – | – | Activity (MDA-MB-231 [11]): 11.93%; Activity (MDA-MB-231 [12]): 17.23% |
| CN(C)CCNC(=O)c1cc2c([nH]c3ccccc32)c(C(=O)c2c[nH]c3ccccc23)n1 | – | – | 3.56 | – |
| NCCCCNC(=O)c1cc2c([nH]c3ccccc32)c(C(=O)c2c[nH]c3ccccc23)n1 | – | – | 3.04 | – |
| O=C(O)c1cc2c([nH]c3ccccc32)c(C(=O)c2c[nH]c3ccccc23)n1 | 16.9 | 23.4 | 24.8 | Activity (MDA-MB-231 [2]): 4.89%; Activity (MDA-MB-231 [4]): Active; Activity (MDA-MB-231 [6]): 17.68%; Activity (MDA-MB-231 [9]): Dose-dependent effect |
| NCCCCNC(=O)c1cc2c([nH]c3ccc(O)cc32)c(C(=O)c2c[nH]c3ccccc23)n1 | – | – | 8.7 | – |
| COc1ccc2[nH]cc(C(=O)c3nccc4c3[nH]c3ccccc34)c2c1 | 49.9 | 6.94 | 18.8 | – |
